NadD inh = NadD (S. aureus) enzyme inhibition; purified NadD enzyme, colorimetric absorbance read-out; inhibition, % at 20 µM; hit rate 0.78% among 360,000; in the data active = inhibition above about 26%
core dimer inh = blocks dimerization of HCV core protein. TR-FRET GST/Flag-core106 dimerization, 1536-well. inhibition, % at 5 µM. hit rate 0.33% among 300,000;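 active = inhibition above the mean of all tested compounds plus 3 SD, set per screening campaign, cut at about 45% in these data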
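System – GST-tagged and Flag-tagged HCV core protein residues 1-106 · Repeats – one well for each compound · Technique – TR-FRET 671 and 617 nm emission · Doses – one concentration, 5 µM, in 0.5% DMSO · Times – 4 h, 22.5 °C incubation · Also added – Eu donor and XL665 acceptor anti-tag antibodies · Measure – percent inhibition of core106 dimerization signal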
rCAG binder = binds r(CAG) RNA repeats; hit rate 1.3% among 370,000; inhibition, % at 3 µM; r(CAG) RNA repeat, TO-PRO-1 dye displacement fluorescence; AID 651821;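 active = inhibition above the plate cutoff, the mean of all test compounds on that plate plus 3 SD, cut at about 35% in these data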;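 also: 0% = DMSO alone and 100% = 100 µM mitoxantrone as full dye displacement; higher means more dye released from RNA so lower well fluorescence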
ABHD5-PLIN5 inh = blocks binding of human ABHD5 to perilipin-5; Q00G26+Q8WTS1; Split G. princeps luciferase complementation, luminescence, 4 h; inhibition, % at 4 µM; hit rate 0.78% among 360,000; AID 602281;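 active = inhibition above the mean inhibition across every tested compound plus 3 SD, cut at about 22% in these data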;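 also: 0% = DMSO only wells and the 100% control is not disclosed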
ABHD5-PLIN5 conf = confirmation of human ABHD5-PLIN5 interaction inhibitors | AID 651612 | inhibition, % at 4 µM | shares compounds with ABHD5-PLIN5 inh | biochemical ABHD5-PLIN5 interaction, luminescence | hit rate 67% among 2,200; in the data active = inhibition above about 23%;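 also: 0% = DMSO vehicle wells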
HNF4 split-luc = active in HNF4 split-luciferase counter-screen for ABHD5-PLIN5 inhibitors; inhibition, % at 4 µM; hit rate 77% among 2,200; AID 651674; shares compounds with ABHD5-PLIN5 inh; HNF4 dimerization, luminescence, biochemical;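 active = mean inhibition across replicate wells exceeding the computed hit threshold, cut at about 13% in these data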;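 also: light from luciferase halves that rejoin when HNF4 fusion proteins dimerize; 0% = DMSO only wells and the 100% control is not given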
Active calls of the source: *; nt = no result given. In the library only some 2.6% were active in any assay of this set; here they are far more common.

SMILES	NadD inh	core dimer inh	rCAG binder	ABHD5-PLIN5 inh	ABHD5-PLIN5 conf	HNF4 split-luc
O=S1(=O)CC(N2CCCC2)CN1Cc1cn(Cc2ccc(C(F)(F)F)cc2)nn1 (centres undefined)	nt	nt	2	nt	nt	nt
C#CCOCCOCCOCCNc1nc(N2CCN(C(=O)CCCCCCCCCCNC(=O)[C@H](CCCCN)n3cc(C)nn3)CC2)nc(N2CCN(C(=O)CCCCCCCCCCNC(=O)[C@@H]([C@H](C)O)n3cc(C)nn3)CC2)n1	10	-2	nt	44*	8	-4
Cc1cn([C@H]2C[C@H](O)[C@@H](CCC(=O)NCc3ccco3)O2)c(=O)[nH]c1=O	0	nt	1	-6	nt	nt
C=C(C(=O)c1ccccc1)C(NC(C)(C)C)c1ccccc1 (centres undefined)	-5	nt	4	42*	65*	54*
COCCn1c(SC(C)C(=O)Nc2ncc(Cl)cc2Cl)nc2ccccc21 (centres undefined)	1	8	-1	4	nt	nt
O=C(/C=C/c1ccccn1)c1cc(Cl)cc(Cl)c1O	14	9	12	23*	45*	31*
O=C(c1ccc(N2CCOCC2)c([N+](=O)[O-])c1)N1CCCCC1	-8	-4	-7	6	nt	nt
COc1cc(NC(=O)C/C(C)=N/NC(=O)C(=O)NC2CCCCC2)c(OC)cc1Cl	3	-4	10	24*	6	5
CC(C)(C)NC(=O)C(c1ccc(C(F)(F)F)cc1)n1c(=O)c(-c2ccco2)nc2ccccc21 (centres undefined)	nt	nt	27	60*	87*	38*
Cc1cc(C)c(C(CC(=O)c2cccs2)C(C#N)C#N)c(C)c1 (centres undefined)	-6	4	7	24*	64*	41*
CC1=CC(C)(C)N2C(=O)C(=O)c3cc(OC(=O)c4ccco4)cc1c32	-1	4	-1	-2	nt	nt
O=C(Nc1ccc([N+](=O)[O-])cc1)OC1CCS(=O)(=O)C1 (centres undefined)	2	nt	0	2	nt	nt
Cc1ccc(-c2nc(C)sc2CC(=O)NCc2ccco2)cc1	1	nt	4	27*	27*	33*
CN1C2C=CC(=O)C1C1C(=O)N(c3ccccc3)C(=O)C12 (centres undefined)	6	nt	1	44*	42*	44*
O=S(=O)(c1ccc2nc(-c3ccco3)c(-c3ccco3)nc2c1)N1CCOCC1	11	59*	69*	26*	78*	62*
O=C(O)c1ccc(/C=C2\COc3ccccc3C2=O)cc1	0	9	8	32*	84*	78*
O=C(CSc1nc2[nH]ncc2c(=O)[nH]1)Nc1cccc(Cl)c1	0	-7	5	-2	nt	nt
NC(=O)c1ncn2c(=O)n(CCCl)nnc12	nt	nt	1	nt	nt	nt
COC(=O)[C@]12C[C@H](CC(=O)N3CCSCC3)C(=O)N(Cc3ccccc3)C1=C[C@H](COCc1ccccc1)O[C@@H]2C	nt	nt	5	nt	nt	nt
CCOC(=O)c1cc2ccccc2n1C1CCN(C)CC1	0	nt	1	-4	nt	nt
C(#CC1=CCCCC1)CNCC1CC1	nt	nt	1	nt	nt	nt
COC(=O)c1cc(=O)n(-c2ccc(F)cc2)c(=Nc2ccc(F)cc2)s1	-2	2	0	40*	71*	49*
CN(C)c1ccc(-c2[nH][nH]c(=O)c2NC(=O)c2ccccn2)cc1	1	nt	6	60*	7	45*
Cc1ccc[n+](C2C(c3ccc([N+](=O)[O-])cc3)C(C#N)=C([S-])NC2(O)C2CC2)c1 (centres undefined)	7	8	18	-5	nt	nt
Cc1ccccc1NC(=O)CN1C(=O)S/C(=C\c2cccn2-c2cccc(C(=O)O)c2)C1=O	15	13	7	-3	nt	nt
SMILES	NadD inh	core dimer inh	rCAG binder	ABHD5-PLIN5 inh	ABHD5-PLIN5 conf	HNF4 split-luc
O=C(Nc1ccccc1)C1=C(c2ccccc2)S(=O)(=O)CCS1(=O)=O	-1	nt	2	88*	100*	108*
Clc1ccc(Cl)c(OCCCCNCc2ccccc2)c1	-1	0	12	27*	5	1
COc1ccc(NC(=O)C2(C)Cc3c(-c4cccc(C(F)(F)F)c4)ccnc3O2)cc1OC (centres undefined)	3	nt	0	-3	nt	nt
COC(=O)c1ccc2nc(-c3ccco3)c(Cc3ccc(OC)cc3C)n2c1	22	nt	25	47*	72*	83*
Cc1ccc(C)c(-n2sc3ccc(F)cc3c2=O)c1	16	nt	-1	100*	76*	114*
O=S(=O)(Nc1ccc(C(O)(C(F)(F)F)C(F)(F)F)cc1)c1ccc(Cl)c2nonc12	-8	nt	nt	42*	51*	48*

Screening results: PubChem BioAssay, several laboratories
